Compound activity deposited in PubChem BioAssay by several laboratories.
EBI2 block: antagonists of human EBI2 receptor; P32249; EBI2 beta-arrestin recruitment, luminescence, 7a,25-OHC stimulated; inhibition, % at 5 µM; 0.81% of 360,000 active; in the data active means inhibition above about 38%;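 further: enzyme fragment complementation signal reports receptor beta-arrestin coupling in cells; 0% = agonist plus DMSO wells and 100% = wells without agonist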
MC4R antag cAMP: human MC4R antagonism in cAMP assay; MC4R-expressing cells, MTII-stimulated cAMP, LANCE TR-FRET; inhibition, % at 6.5 µM; 0.48% of 360,000 active; AID 540295;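 active means inhibition above its plate's cutoff, the mean of tested wells on that plate plus 3 SD, cut at about 29% in these data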;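 further: 0% = Melanotan II alone and 100% = Melanotan II plus saturating MCL0020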
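System: U2OS-MC4R stable cell line; Technique: Eu-cAMP/anti-cAMP TR-FRET, emission 671 nm; Repeats: single well per compound; Also added: Melanotan II; Dosing: one concentration, 6.5 µM nominal; Schedule: 30-min compound, 1-h challenge, 1-h detection, room temperature.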
HTR2A ag: mouse HTR2A agonism via beta-arrestin recruitment; P35363; CHO-K1 mHTR2A beta-arrestin complementation, luminescence; percent of 30 µM serotonin response; activation, % at 7.6 µM; 0.66% of 360,000 active;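 active means activation above a run cutoff, the mean activation of all tested compounds plus 3 SD, cut at about 14% in these data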;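 further: 0% = plate median of compound wells and 100% = 30 µM serotonin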
Target sequence (P35363 whole entry, looked up): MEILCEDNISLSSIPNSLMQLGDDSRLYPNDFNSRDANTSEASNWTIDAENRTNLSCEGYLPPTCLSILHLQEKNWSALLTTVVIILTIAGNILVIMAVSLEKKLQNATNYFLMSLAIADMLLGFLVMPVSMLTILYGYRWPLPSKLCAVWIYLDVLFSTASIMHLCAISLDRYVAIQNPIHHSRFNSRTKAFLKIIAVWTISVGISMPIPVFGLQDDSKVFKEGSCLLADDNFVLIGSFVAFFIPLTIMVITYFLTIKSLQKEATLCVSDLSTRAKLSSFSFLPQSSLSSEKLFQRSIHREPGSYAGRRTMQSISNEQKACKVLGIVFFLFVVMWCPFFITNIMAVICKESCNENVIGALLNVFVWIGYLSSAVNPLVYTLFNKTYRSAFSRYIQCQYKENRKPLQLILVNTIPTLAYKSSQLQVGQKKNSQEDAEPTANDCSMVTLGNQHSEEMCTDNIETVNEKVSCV
MC4R barr agon: agonists of human melanocortin 4 receptor (MC4R) beta-arrestin; U2OS MC4R beta-arrestin complementation, luminescence; percent of melanotan II response, DMSO zero; AID 540308; activation, % at 8.9 µM; P32245; 0.98% of 360,000 active;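 active means activation above a per-plate cutoff, the mean activation of sample wells on that plate plus 3 SD, cut at about 8% in these data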
Numbers without * were called inactive; x = not tested or not shown; ! = not active in a repeat. Only some compounds are listed: those with a hit (about 2.8% of all), similar ones and a draw of the others.

SMILES | EBI2 block | MC4R antag cAMP | HTR2A ag | MC4R barr agon
CC(C1=C(CCN(C)C)Cc2ccccc21)c1ccccn1 (stereo not given) | -5 | 0 | -6 | -2
Cc1ccc(-c2noc(CSc3nnc(Cc4cccs4)n3-c3ccccc3)n2)cc1 | 10 | 4 | 21* | 1
Cc1cc(Cl)c(S(=O)(=O)NC2CCCC2)cc1OCC(=O)NC1CCCCC1 | 45* | 3 | 0 | -1
O=C1Nc2ccccc2/C1=C/C(=O)c1cccs1 | 43* | -2 | 0 | -1
COc1cc(/C=C2/C(=N)N3C=CSC3=NC2=O)ccc1OCCCOc1c(C)cccc1C | 19 | 2 | 9 | 8.4*
Cc1ccc(-n2nc3ccc(NC(=O)c4cccc([N+](=O)[O-])c4C)cc3n2)cc1 | -5 | 26 | 6 | 8.9*
CCOc1ccc(NCc2cc3c(C(C)(C)C)nn(-c4ccccc4)c3[nH]c2=O)cc1 | 18 | 15 | -2 | 11*
O=C(Cn1cnc2ccccc21)Nc1cccc(S(=O)(=O)N2CCCC2)c1 | -6 | 9 | -6 | 1
C#CCOCCOCCOCCNc1nc(N2CCN(C(=O)CCCCCCCCCCNC(=O)Cn3cc(C[C@@H](C)O)nn3)CC2)nc(N2CCN(C(=O)CCCCCCCCCCNC(=O)[C@H](CCCCN)n3cc(CCCC(=O)O)nn3)CC2)n1 | 3 | 3 | 2 | 1
COC(=O)[C@@H](Cc1ccccc1)NC(=O)[C@H]1O[C@@H](n2cnc3c(N)ncnc32)[C@H](O)[C@@H]1O | 0 | x | 1 | x
CCOc1cc(C=C(C(=O)OC)C(=O)OC)ccc1OCc1ccc([N+](=O)[O-])cc1 | 59* | 10 | -9 | -1
O=C(Nc1ccc(/C=C/c2nc3ccccc3o2)cc1)c1c(F)cccc1F | 5 | 10 | -2 | 8.9*
CCCCNc1c(-c2ccc(OC)c(SC3CCCCC3)c2)nc2cc(C)ccn12 | 16 | 18 | -7 | -2
Cc1ccc(C)c(OCCCNCc2ccccc2)c1 | 5 | 17 | 3 | 7
C=CCSc1nc2ccccc2n1C(=O)/C=C/c1ccc(OC)c(OC)c1 | 46* | -25 | -2 | 0
O=C(c1ccc(C(F)(F)F)cc1)N1CCN(S(=O)(=O)c2ccc3c(c2)OCCCO3)CC1 | 51* | 1 | 8 | -1
CCCCn1nnnc1C1(C)CCC(=O)N1C1CC1 (stereo not given) | -3 | x | -1 | x
Cc1ccc(OCCC(=O)Nc2ccc(F)c(F)c2)cc1 | 6 | 5 | 1 | 0
N#Cc1cccc2c1-c1ccccc1/C2=N/NC(N)=S | 18 | -47 | -1 | 17*
N=C1/C(=C/c2cccn2CCOc2ccccc2)C(=O)N=C2SC=C(c3ccccc3)N12 | 41* | -8 | -5 | -5
CNC(=S)N1N=C(c2ccc(C)cc2)CC1c1ccc(OC)cc1 (stereo not given) | 87* | -3 | -4 | -2
O=C(Nc1ccc(N2CCOCC2)cc1)NC1CCCCC1 | -1 | 1 | 15* | -2
COc1ccc(/C=C2/SC(=S)N(CCC(=O)O)C2=O)cc1 | -1 | -3 | -4 | -1
CS(=O)(=O)c1ccc2nc(NC(=O)c3ccc(NS(=O)(=O)c4ccc(F)c(F)c4)cc3)sc2c1 | -8 | 10 | -3 | 0
Cc1sc2ncnc(SCC(=O)NC(C)(C)C)c2c1C | -9 | 14 | 7 | 0
SMILES | EBI2 block | MC4R antag cAMP | HTR2A ag | MC4R barr agon
O=C(c1cc(-c2ccco2)nn1-c1cccc(Cl)c1)N1CCCCC1 | 9 | 31* | 1 | 1
Cc1ccc(Nc2c([N+](=O)[O-])ccc3c2=NC2(CCCCC2)N=3)cc1 | 62* | -5 | 5 | -2
CCOC(=O)c1oc2ccccc2c1NC(=O)c1ccc2c(c1)OCO2 | 7 | 11 | 4 | 9.4*
Cc1ccc(NC(=S)N/N=C/c2c(C)nn(-c3ccccc3)c2N2CCCC2)cc1 | -14 | 12 | -3 | 8.6*
COc1ccc(-c2nc(NC(=O)c3ccc(OCC(=O)Nc4ccc(F)cc4)c(OC)c3)sc2C)cc1 | -28 | 4 | -1 | 45*
C#CCOCCOCCOCCNc1nc(N2CCN(C(=O)CCCCCCCCCCNC(=O)Cn3cc(C[C@@H](C)O)nn3)CC2)nc(N2CCN(C(=O)CCCCCCCCCCNC(=O)[C@H](CCCN=C(N)N)n3cc(C[C@@H](C)CC)nn3)CC2)n1 | -6 | 42* | 4 | -2
Cc1cccn2cc(-c3ccc(NC(=O)Cc4ccccc4)cc3)nc12 | -1 | 3 | 4 | 9.3*
COc1ccc(C2CC(c3ccccc3)=NN2C(=O)CSc2nnnn2-c2cccc(C)c2)cc1 (stereo not given) | 13 | 10 | 8 | -1
Cc1cccc(-c2nnc(-c3cccc4ccccc34)o2)c1 | 6 | 2 | -3 | 0
COc1ccc(CN2C(=O)C(CC(=O)NCc3ccco3)CC(C(=O)N(C(C)C)C(C)C)=C2C)cc1 (stereo not given) | 2 | 3 | 1 | 0
O=C(CNC(=O)c1ccc(-c2ccccc2)cc1)Nc1cccc(CO)c1 | 0 | 7 | -6 | 0
COc1cc(/C=N\NC(=O)c2ccc(C)nc2)ccc1OC(=O)c1cccc(F)c1 | -6 | 6 | 3 | 9.1*
Cc1ccc(-c2nnnn2-c2ccccc2C(=O)O)cc1 | 5 | 17 | 2 | -1
O=C(Nc1ccc(F)c(F)c1)c1cnc(-c2ccccc2)nc1-c1ccccc1 | 17 | -1 | 3 | 8.7*
Cc1cccc(C(=O)Oc2ccccc2/C=N/Nc2ccc([N+](=O)[O-])cc2)c1 | 32 | 9 | 1 | 9.2*
COc1ccc(OC)c(NC(=O)C2(C)CCN2C(=O)Cc2ccc(Cl)cc2Cl)c1 (stereo not given) | 26 | 4 | -2 | -1
S=C1NC[C@H](Cc2ccccc2)N1CCCCC1CCCCC1 | 4 | -1 | -2 | -3
COC(=O)C1=C(C)N(Cc2ccccc2)C(=NCc2ccccc2)N[C@H]1c1cccc(C(F)(F)F)c1 | -12 | 3 | 5 | 16*
C#CCOCCOCCOCCNc1nc(N2CCN(C(=O)CCCCCCCCCCNC(=O)[C@H](CO)n3cc(CCCSC)nn3)CC2)nc(N2CCN(C(=O)CCCCCCCCCCNC(=O)[C@H](CCCN=C(N)N)n3cc(C[C@@H](C)CC)nn3)CC2)n1 | -8 | 53* | 6 | 0
c1ccc(CCNc2ccnc3cc4ccccc4cc23)cc1 | 8 | -11 | -7 | 17*
Cc1cc(C)cc(OCC(=O)Nc2ccc(N3CCCCC3)cc2)c1 | -3 | 6 | -5 | 8.8*
CC(=O)C1=C(c2cccc([N+](=O)[O-])c2)N(C(C)=O)n2c(C)nnc2S1 | 58* | 7 | 2 | -5
Cc1cccc(S(=O)(=O)c2c(N)n(/N=C/c3cccnc3)c3nc4ccccc4nc23)c1 | 39 | 12 | 7 | 0
CC1(C)CC(=O)c2c(nc(SCC(=O)Nc3nsc(-c4ccccc4)n3)c(C#N)c2-c2ccccc2)C1 | -9 | 15 | -4 | -3
COc1ccc(/C=C/C(=O)OCC(=O)NC(C)CCc2ccccc2)cc1 (stereo not given) | 13 | -2 | 1 | -1
SMILES | EBI2 block | MC4R antag cAMP | HTR2A ag | MC4R barr agon
CC(=O)Nc1ccc(OCC(O)Cn2cncn2)cc1 (stereo not given) | -21 | -1 | 1 | 1
C=C1C(=O)O[C@H]2C[C@H]1[C@@H](OC(C)=O)C/C(C)=C/CC/C(C)=C\CC[C@]2(C)O | 52* | 18 | 6 | 0
CCOc1ccc2nc(S(=O)(=O)NC(=O)C3(C)CCN3C(=O)c3cc(C)n(C)n3)sc2c1 (stereo not given) | -2 | 15 | -3 | 0
CCOc1ccc(Nc2nc(N)nc(CCl)n2)cc1 | -24 | 11 | 6 | 12*
CN1CCN/C1=C(/C(Cl)=C(Cl)Cl)[N+](=O)[O-] | 3 | 36* | -2 | -3
CN(Cc1ccc(Cl)cc1)C(C(=O)NC1CCCCC1)c1ccnc2ccccc12 (stereo not given) | 4 | x | -6 | x
